LYP act – LYP phosphatase activators, primary screen, biochemical, DiFMUP fluorescence, 2 µM; Tyrosine-protein phosphatase non-receptor type 22 (Homo sapiens), Q9Y2R2; activation, % at 2 µM; recombinant LYP; 0 = plate median, 100 = signal doubled; hit rate 0.11% among 96,000; AID 697, 2007;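 active = activation at 2 µM above a set limit, the mean plus 5 SD, cut at about 37% in these data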
EphB4 ephrin blk – EphB4-ephrin-B2 interaction antagonists, primary screen, biochemical, TNYL-RAW peptide probe, fluorescence polarization | AID 720, 2007 | EphB4 LBD / TNYL-RAW-Alexa532 peptide | hit rate 0.15% among 97,000 | Ephrin type-B receptor 4 (Homo sapiens), P54760 | inhibition, % at 7 µM;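 active = inhibition above the screen-wide mean inhibition plus 3 SD, cut at about 15% in these data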;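 note: 0% = DMSO wells and 100% = excess unlabeled TNYL-RAW peptide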
PTPN22 inh 2 – PTPN22 phosphatase inhibitors, primary screen, biochemical, DiFMUP fluorescence, 2 µM | recombinant LYP catalytic domain | hit rate 0.21% among 96,000 | inhibition, % at 2 µM | Tyrosine-protein phosphatase non-receptor type 22 (Homo sapiens), Q9Y2R2 | AID 640, 2007;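 active = inhibition at 2 µM at or above a set limit, the screen mean plus 3 SD, cut at about 24% in these data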;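 note: 0% = DMSO with enzyme and 100% = enzyme fully blocked by orthovanadate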
HIV Rev-RRE inh – HIV-1 Rev-RRE binding inhibitors, primary screen, biochemical, FRET, protein-RNA interaction; inhibition, % at 8 µM; Rev peptide-RRE RNA binding; hit rate 0.79% among 97,000; AID 704, 2007;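 active = inhibition above the screen-wide mean plus 3 SD, cut at about 35% in these data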;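 note: 0% = median DMSO wells and 100% = median Neomycin B control wells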
Target sequence (P05866 whole entry, looked up): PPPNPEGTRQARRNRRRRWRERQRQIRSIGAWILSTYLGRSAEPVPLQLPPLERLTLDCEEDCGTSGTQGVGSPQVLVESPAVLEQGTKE
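Assay system: labelled RRE RNA duplex and labelled Rev peptide / Medium: HEPES pH 7.5 salt buffer with EDTA / Reagent: labelled Rev peptide / Schedule: 5 + 15 min at 25 °C / Signal: FRET, excitation 480 nm, emission 540 nm donor and 671 nm acceptor / Benchmarks: DMSO and neomycin B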
Starred values were filed as active, the others as inactive; [ ] = dose if it differs, or a comment. Hits are enriched below; roughly 1.3% of the tested compounds scored in any of these assays.

How did COC(=O)C1=C(C)N=c2s/c(=C/c3ccoc3)c(=O)n2C1c1ccccc1 (configuration not stated) do in these assays?
LYP act: -3; EphB4 ephrin blk: 6; PTPN22 inh 2: -1; HIV Rev-RRE inh: 51*

What do the screens show for `c1ccc2c(c1)CCCN2Cc1nnnn1CC1CCCO1` (configuration not stated)?
LYP act: 7; EphB4 ephrin blk: -2; PTPN22 inh 2: -12; HIV Rev-RRE inh: 55*

Results for Cc1ccccc1OCCN1C(=O)NC2(CCc3ccccc32)C1=O (configuration not stated) ?
LYP act: 0; EphB4 ephrin blk: -5; PTPN22 inh 2: -1; HIV Rev-RRE inh: 2

How did O=C(Nc1ccc2oc(-c3cccc4ccccc34)nc2c1)c1ncn[nH]1 do in these assays?
LYP act: -54; EphB4 ephrin blk: 1; PTPN22 inh 2: 52*; HIV Rev-RRE inh: 1

How did O=C(N/N=C/c1ccc2ccccc2c1)c1ccc(COc2ccc3c(c2)CCC3)o1 do in these assays?
LYP act: -31; EphB4 ephrin blk: -8; PTPN22 inh 2: 33*; HIV Rev-RRE inh: 5

What do the screens show for `Cc1cccc(N(C(=O)c2ccc(Cl)cc2)C2CS(=O)(=O)CC2OC(=O)c2ccc(Cl)cc2)c1` (configuration not stated)?
LYP act: -21; EphB4 ephrin blk: 1; PTPN22 inh 2: 25*; HIV Rev-RRE inh: 0

Results for CCOc1ccc2nc(-c3ccccc3)nc(SCC(=O)Nc3ncc(C)s3)c2c1 ?
LYP act: 0; EphB4 ephrin blk: 3; PTPN22 inh 2: 4; HIV Rev-RRE inh: 10

Results for NC(=O)C1CCN(C(c2ccccc2Cl)c2nnnn2CC2CCCO2)CC1 (configuration not stated) ?
LYP act: -29; EphB4 ephrin blk: -5; PTPN22 inh 2: 29*; HIV Rev-RRE inh: 0

How did CN1CC=C2C(C#N)=C(N)C(C#N)(C#N)C(Cc3ccccc3)C2C1 (configuration not stated) do in these assays?
LYP act: -20; EphB4 ephrin blk: 0; PTPN22 inh 2: 16; HIV Rev-RRE inh: 72*

What do the screens show for `CN(CCOc1ccc(-c2ccn(S(=O)(=O)c3cccc4ccccc34)n2)cc1)c1ccccn1`?
LYP act: -7; EphB4 ephrin blk: -2; PTPN22 inh 2: 10; HIV Rev-RRE inh: 6

What do the screens show for `N#Cc1sc2nc(-c3ccccc3)cc(-c3ccco3)c2c1N`?
LYP act: 7; EphB4 ephrin blk: 1; PTPN22 inh 2: -6; HIV Rev-RRE inh: 37*

Results for COc1ccc(NCCNc2ccc(OC)cc2)cc1 ?
LYP act: 5; EphB4 ephrin blk: 0; PTPN22 inh 2: -8; HIV Rev-RRE inh: -1

What do the screens show for `CCCCCCCCCCOC(=O)c1csc2nnsc12`?
LYP act: -6; EphB4 ephrin blk: 2; PTPN22 inh 2: 8; HIV Rev-RRE inh: 16

How did CCCCCN=Cc1c(C)[nH]n(-c2nc3ccccc3s2)c1=O do in these assays?
LYP act: -1; EphB4 ephrin blk: -2; PTPN22 inh 2: 0; HIV Rev-RRE inh: 10

Results for CCOC(=O)c1sc2nc(CC(=O)OC)nc(NCC(=O)OC)c2c1C ?
LYP act: -2; EphB4 ephrin blk: 4; PTPN22 inh 2: 3; HIV Rev-RRE inh: 2

Results for NS(=O)(=O)c1ccc(NC(=O)Cn2ncc3c2-c2ccccc2OC3)cc1 ?
LYP act: -11; EphB4 ephrin blk: -1; PTPN22 inh 2: 8; HIV Rev-RRE inh: 2

Results for CCCNC(=O)c1ccccc1NC(=O)c1ccc(CSc2ccccc2)cc1 ?
LYP act: 0; EphB4 ephrin blk: 4; PTPN22 inh 2: 4; HIV Rev-RRE inh: 14

Results for COC(=O)C1=C(C)N=c2s/c(=C/c3cccs3)c(=O)n2C1c1cccs1 (configuration not stated) ?
LYP act: -4; EphB4 ephrin blk: 6; PTPN22 inh 2: 1; HIV Rev-RRE inh: 6

How did Cc1cc2n(c1)CCn1c(C)ccc1-2 do in these assays?
LYP act: 2; EphB4 ephrin blk: 4; PTPN22 inh 2: -2; HIV Rev-RRE inh: 46*

How did COc1ccc2nc(N3CCC(O)CC3)c(C#N)cc2c1 do in these assays?
LYP act: 3; EphB4 ephrin blk: -2; PTPN22 inh 2: -3; HIV Rev-RRE inh: 37*

Results for O=C(Nc1ccc(-c2nc3ccccc3o2)cc1)c1ccc(N2C(=O)C3C4C=CC(C4)C3C2=O)cc1 (configuration not stated) ?
LYP act: 5; EphB4 ephrin blk: -2; PTPN22 inh 2: -3; HIV Rev-RRE inh: -1

What do the screens show for `CNc1nnc(-c2cc3cc(Cl)ccc3oc2=O)s1`?
LYP act: -2; EphB4 ephrin blk: 4; PTPN22 inh 2: 4; HIV Rev-RRE inh: 79*

How did N#Cc1c(-c2ccccc2)cc(-c2ccco2)c(C#N)c1N do in these assays?
LYP act: -6; EphB4 ephrin blk: -6; PTPN22 inh 2: 3; HIV Rev-RRE inh: 37*

Results for CCN1C=CC2=C(C#N)C(N)C(C#N)(C#N)C(c3ccccc3C(F)(F)F)C2C1 (configuration not stated) ?
LYP act: -5; EphB4 ephrin blk: 2; PTPN22 inh 2: 5; HIV Rev-RRE inh: 58*

Results for COc1ccc2c(C)cc(SCC(=O)Nc3c(C)n(C)n(-c4ccccc4)c3=O)nc2c1 ?
LYP act: -46; EphB4 ephrin blk: 2; PTPN22 inh 2: 47*; HIV Rev-RRE inh: 4

How did Cc1sc(NC(=O)c2sc3nc4c(C)cccc4cc3c2N)c(C#N)c1C do in these assays?
LYP act: -54; EphB4 ephrin blk: -2; PTPN22 inh 2: 56*; HIV Rev-RRE inh: 101*[fluorescence artefact?]

What do the screens show for `CCOc1ccc(C2C(C#N)=C(N)SC(N)=C2C#N)c(OCC)c1`?
LYP act: -7; EphB4 ephrin blk: -6; PTPN22 inh 2: 8; HIV Rev-RRE inh: 21

What do the screens show for `CC(C)(C)C(=O)[C@@H]1[C@@H]2C(=O)N(Cc3ccccc3)C(=O)[C@@H]2[C@H]2c3ccccc3C=CN12`?
LYP act: -7; EphB4 ephrin blk: 6; PTPN22 inh 2: 8; HIV Rev-RRE inh: 19

What do the screens show for `S=c1[nH]nc(COc2ccccc2)n1/N=C/C(Cl)=C/c1ccccc1`?
LYP act: -26; EphB4 ephrin blk: -10; PTPN22 inh 2: 28*; HIV Rev-RRE inh: -6

What do the screens show for `CC(C)NC(=O)c1sc2nc3c(c(-c4cccs4)c2c1N)CN(C)CC3`?
LYP act: -7; EphB4 ephrin blk: -3; PTPN22 inh 2: 7; HIV Rev-RRE inh: 15

What do the screens show for `CCCSc1nnc(NC(=O)c2sc3nc(-c4cccs4)ccc3c2N)s1`?
LYP act: -7; EphB4 ephrin blk: 1; PTPN22 inh 2: 5; HIV Rev-RRE inh: 105*[fluorescence artefact?]

How did COC(=O)c1c(C)[nH]c(C(=O)CSc2ccc(Cl)cc2)c1C do in these assays?
LYP act: 3; EphB4 ephrin blk: -1; PTPN22 inh 2: -3; HIV Rev-RRE inh: 8

How did N#Cc1c(-c2ccccc2)ccnc1Oc1ccccc1 do in these assays?
LYP act: -9; EphB4 ephrin blk: 6; PTPN22 inh 2: 11; HIV Rev-RRE inh: 7

Results for Cc1c(C2Nc3ccccc3NC3=C2C(=O)CC(C)(C)C3)cnn1C (configuration not stated) ?
LYP act: -13; EphB4 ephrin blk: 1; PTPN22 inh 2: 16; HIV Rev-RRE inh: 13
